Experimental data reported in ChEMBL document CHEMBL1151252, “New lamellarin alkaloids from the Indian ascidian Didemnum obscurum and their antioxidant properties” (J Nat Prod, 2004).

Experiments:
[1] = system: Radical scavenging activity; assay: Antioxidant activity assessed as DPPH radical scavenging activity by HPLC; format: functional
Procedure, shortened: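 In the HPLC DPPH assay, test material in methanol or DMSO is mixed 1:1 with methanolic DPPH (final 250 μM) and held in the dark for 20 min at room temperature, then filtered and run on reversed-phase HPLC with diode-array detection. IC50 is obtained by linear regression over at least five concentrations, each in triplicate.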

[2] = DPPH radical scavenging activity assessed as ratio of IC50 for trolox to IC50 for test compound; format: functional
Procedure, shortened: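 TEAC is the ratio of Trolox IC50 to sample IC50. Both come from the same HPLC DPPH scavenging assay: 250 μM final DPPH, 20 min in the dark at room temperature, reversed-phase HPLC with diode-array detection. Each IC50 is derived by linear regression from at least five concentrations in triplicate.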

| IC50 [1] [µM] | Structure (SMILES) | Ratio IC50 [2] |
| --- | --- | --- |
| 67.8 | Cc1c(C)c2c(c(C)c1O)CCC(C)(C(=O)O)O2 (stereo unspecified) [TROLOX] | 1 |
| 52.7 | CC(C)(Sc1cc(C(C)(C)C)c(O)c(C(C)(C)C)c1)Sc1cc(C(C)(C)C)c(O)c(C(C)(C)C)c1 [PROBUCOL] | 1.29 |
| 63.6 | Cc1c(C)c2c(c(C)c1O)CC[C@@](C)(CCC[C@H](C)CCC[C@H](C)CCCC(C)C)O2 [ALPHA-TOCOPHEROL] | 1.07 |
